Assays:
[1] = Binding affinity for D1-like [3H]-SCH- 23390 receptor was determined using caudate-putamen of adult male Spragueo?=Dawley rats; assay type: tissue-based, Rattus norvegicus
Procedure, shortened: (§1)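 Rat caudate-putamen membranes, adult male Sprague–Dawley. Buffer 50 mM Tris–HCl, 5 mM KCl, 2 mM MgCl2, 2 mM CaCl2, pH 7.4 at 23 °C. [3H]SCH 23390 0.3 nM, with nonspecific binding defined by 1 μM (+)-butaclamol. Compounds were dissolved in 100% EtOH up to 5 mM (stock).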

[2] = Binding affinity for D2-like [3H]spiperone receptor was determined using caudate-putamen of adult male Spragueo?=Dawley rats; assay type: tissue-based, Rattus norvegicus
Procedure, shortened: as §1, with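 “[3H]spiperone 0.2” for “[3H]SCH 23390 0.3”, “(stock). Ki was derived from the radioligand KD.” for “(stock).”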

D(3) dopamine receptor = D(3) dopamine receptor (Rattus norvegicus, UniProt P19020); experiment: biochemical
Chain of D(3) dopamine receptor (P19020 whole entry): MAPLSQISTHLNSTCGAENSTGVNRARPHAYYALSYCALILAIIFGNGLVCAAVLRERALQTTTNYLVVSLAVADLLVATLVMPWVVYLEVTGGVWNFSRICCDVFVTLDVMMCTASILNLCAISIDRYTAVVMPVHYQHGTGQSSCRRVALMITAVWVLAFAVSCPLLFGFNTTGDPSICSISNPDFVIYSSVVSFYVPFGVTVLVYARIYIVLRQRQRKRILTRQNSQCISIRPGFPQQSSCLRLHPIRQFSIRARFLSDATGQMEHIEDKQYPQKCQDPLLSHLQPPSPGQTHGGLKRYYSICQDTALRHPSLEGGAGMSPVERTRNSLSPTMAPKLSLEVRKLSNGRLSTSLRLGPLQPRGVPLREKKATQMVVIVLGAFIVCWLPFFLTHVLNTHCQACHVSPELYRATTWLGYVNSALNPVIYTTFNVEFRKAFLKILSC

Row | Ki [1] [nM] | Ki [2] [nM] | Ki (D(3) dopamine receptor) [nM] | Compound
1 | 8890 | 3640 | 2750 | O=C(CCN1CCN2c3ccccc3CCC2C1)c1ccc(F)cc1 (stereo not drawn)
2 | 4600 | 762 | 5.8 | COc1cccc2c1CCC1CN(CCCCNC(=O)c3ccc4ccccc4c3)CCN21 (stereo not drawn)
3 | 5800 | 1120 | 45 | COc1ccc2c(c1)N1CCN(CCCCNC(=O)c3ccc4ccccc4c3)CC1CC2 (stereo not drawn)
4 | > 100000 | > 100000 | 23000 | O=C(NCCN1CCN2c3ccccc3CCC2C1)c1ccc(-c2ccccc2)cc1 (stereo not drawn)
5 | 2470 | 852 | 381 | O=C(CCCCN1CCN2c3ccccc3CCC2C1)c1ccc(F)cc1 (stereo not drawn)
6 | > 250000 | > 250000 | 244 | COc1ccc2c(c1)CCC1CN(CCCCNC(=O)c3ccc4ccccc4c3)CCN21 (stereo not drawn)
7 | 904 | 243 | 304 | O=C(CCCN1CCN2c3ccccc3CCC2C1)c1ccc(F)cc1 (stereo not drawn)
8 | 1220 | 1390 | 1650 | O=C(NCCN1CCN2c3ccccc3CCC2C1)c1ccc2ccccc2c1 (stereo not drawn)
9 | 356 | 906 | 2520 | O=C(NCCCN1CCN2c3ccccc3CCC2C1)c1ccc(-c2ccccc2)cc1 (stereo not drawn)
10 | 153000 | 2440 | 1540 | O=C(NCCCN1CCN2c3ccccc3CCC2C1)c1ccc2ccccc2c1 (stereo not drawn)
11 | 636 | 162 |  | COc1ccccc1N1CCN(CCCCNC(=O)c2ccc3ccccc3c2)CC1 [BP-897]
12 | 791 | 1570 | 18 | O=C(NCCCCN1CCN2c3ccccc3CCC2C1)c1ccc2ccccc2c1 (stereo not drawn)
13 | 6050 | 258 |  | COc1cccc2c1N1CCN(CCCCNC(=O)c3ccc4ccccc4c3)CC1CC2 (stereo not drawn)
14 | 7950 | 3890 | 7490 | O=C(CN1CCN2c3ccccc3CCC2C1)c1ccc(F)cc1 (stereo not drawn)

Row | Compound | Ki [1] [nM] | Ki [2] [nM] | Ki (D(3) dopamine receptor) [nM]
15 | O=C(NCCCCN1CCN2c3ccccc3CCC2C1)c1ccc(-c2ccccc2)cc1 (stereo not drawn) | 258 | 220 | 22
